# Compound activity from PubChem BioAssay.
# Shown are actives, neighbours in structure and some others; about 2% of the full set was active somewhere.
# GRK2 inh = compounds blocking aptamer binding on GRK2 – biochemical, human GRK2, bead flow cytometry, HTS, primary screen | Beta-adrenergic receptor kinase 1 (Homo sapiens), P25098 | FAM-aptamer displacement from GRK2 | inhibition of aptamer binding, % at 10 µM | actives 0.59% (n = 330,000);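 active = inhibition of aptamer binding above 40%, roughly 3 SD of noise, on plates passing a quality check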;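 also: median bead fluorescence of bound FAM aptamer so fluorescent compounds give negative values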
# Hep lipid drop = inhibitors of hepatocyte lipid droplet formation, primary screen, imaging, high-throughput imaging, BODIPY stain; AML12 mouse hepatocytes, oleate lipid droplets; inhibition, % at 6.5 µM; actives 0.4% (n = 240,000); AID 1656, 2009;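 active = lipid droplet intensity inhibited by at least 50%, with more than 500 cells counted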
#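 Assay system: AML12 hepatocytes (mouse) / Also added: 100 µM oleic acid challenge / Times: overnight treatment with compound plus oleate / Detection: high-content imaging of BODIPY-stained droplets and DAPI nuclei / Evaluation: % inhibition of lipid droplet signal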
# Beta2AR agonist = beta2AR agonists driving receptor internalization, primary screen, cell-based, FAP fluorogen, flow cytometry; response, % (no concentration beside the values); actives 0.43% (n = 340,000); Am2.2-beta2AR cells; Beta-2 adrenergic receptor (Homo sapiens), P07550;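 active = response above a set limit, near 3 SD of response in nonfluorescent compounds, cut at about 42% in these data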
# Target sequence (P07550 whole entry, looked up): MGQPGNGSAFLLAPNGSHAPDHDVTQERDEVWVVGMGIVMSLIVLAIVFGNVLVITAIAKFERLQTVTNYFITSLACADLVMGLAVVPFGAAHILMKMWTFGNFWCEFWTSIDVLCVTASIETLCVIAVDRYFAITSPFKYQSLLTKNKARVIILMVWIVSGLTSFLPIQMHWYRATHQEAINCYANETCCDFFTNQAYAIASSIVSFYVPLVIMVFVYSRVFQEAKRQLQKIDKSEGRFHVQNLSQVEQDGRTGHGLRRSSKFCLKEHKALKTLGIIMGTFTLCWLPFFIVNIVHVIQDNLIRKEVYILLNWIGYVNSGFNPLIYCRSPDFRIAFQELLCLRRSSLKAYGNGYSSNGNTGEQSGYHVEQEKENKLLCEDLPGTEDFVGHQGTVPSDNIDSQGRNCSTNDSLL
# NTR1 agonist = agonists of human NTR1, primary screen, imaging, U2OS cells, beta-arrestin-GFP, high content; NTR1-U2OS beta-arrestin-GFP spot imaging, agonist mode; activation, % at 20 µM; AID 493036, 2011; actives 0.17% (n = 330,000);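 active = activation at or above 40% of the spot to cytoplasm intensity ratio, with at least 20 cells analyzed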;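 also: 0% = DMSO without peptide and 100% = 100 nM NTR1 peptide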
# Arr AP2 block = inhibitors of beta-arrestin/AP2 binding, primary screen, biochemical, GPCR trafficking, flow cytometry; beta-arrestin 1 C-terminal peptide binding to AP2 beta2-adaptin appendage (human); FITC-arrestin peptide / GST-AP2 beads; AP2 beta2 appendage carries R879A mutation; inhibition, % at 10 µM; actives 0.31% (n = 340,000); AID 504490, 2011;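 active = inhibition above a set limit, near 3 SD of compounds lacking own fluorescence, cut at about 54% in these data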;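 also: plate controls were DMSO wells for no effect and 5 µM unlabelled arrestin peptide for full effect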
#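 Test system: GST-tagged AP2 beta2-adaptin appendage (R879A) on 4 µm glutathione beads; also added: fluorescein-tagged arrestin peptide at 50 nM final; timing: 12 min plus 1 h, RT; signal: flow cytometry, FL1 (488/535 nm); read-out: percent drop in bead-associated FITC signal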
# H9c2 TAG inh = inhibitors of triacylglycerol accumulation, primary screen, cell-based, uHTS, fluorescence, H9c2 | actives 0.66% (n = 230,000) | H9c2 cells, Nile Red lipid (TAG) fluorescence; cells loaded with 200 µM oleic acid | AID 651582, 2012 | inhibition, % at 12.5 µM;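 active = pattern-corrected inhibition of lipid staining of at least 50% with the nuclear-stain viability signal not falling by more than 50%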;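 also: 0% = DMSO wells and 100% = triacsin C control wells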
# B2AR ag CP1 = beta2AR agonists via receptor internalization, confirmation, cell-based, FAP fluorogen, flow cytometry, single point, cherry pick 1; percent response (surface receptor), % at 10 µM; Am2.2-beta2AR cells, FAP surface receptor; stronger effect = lower value; shares compounds with Beta2AR agonist; actives 25% (n = 1,100);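 active = surface receptor percent response at or below 58%, roughly 3 SD from nonfluorescent compounds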
# FAP fluor counter = flagged in Am2.2 fluorescence counterscreen for beta-2AR agonists. calls only at 10 µM. Am2.2 cells, FAP fluorogen flow cytometry; stronger effect = lower value. shares compounds with Beta2AR agonist. 1,100 tested, under 10 active;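 active = percent response below a set limit in fluorescence channel 1 and below 50% in channel 8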
# Numbers without * were called inactive; i = inactive; x = not tested or not shown; ! = not confirmed by another sample.
SMILES,GRK2 inh,Hep lipid drop,Beta2AR agonist,NTR1 agonist,Arr AP2 block,H9c2 TAG inh,B2AR ag CP1,FAP fluor counter
O=C(/C(=C\c1ccccc1)c1nc2ccccc2[nH]1)c1ccc(Cl)cc1,4,-40,15,16,-7,x,x,x
CN(C(=O)COC(=O)c1c2c(nc3ccccc13)CCCC2)c1c(N)n(Cc2ccccc2)c(=O)[nH]c1=O,0,x,2,1,22,10,x,x
CNC(=O)c1ccc(Nc2nnc(C)c3ccccc23)cc1,1,-3,-7,1,3,x,x,x
COc1ccc(C(CCNCc2ccccc2)c2ccc(F)cc2)cc1 (configuration not stated),0,-17,16,4,34,x,85,i
CCOC(=O)N1CCN(C2=C(NS(=O)(=O)c3ccc(C)cc3)C(=O)c3ccccc3C2=O)CC1,2,-2,-12,0,-3,x,x,x
NS(=O)(=O)c1ccc(NC(=O)c2cccc(N3C(=O)c4ccccc4C3=O)c2)cc1,5,-1,85*,-2,-4,x,42*,i
CN1CCN(c2ccc(NC(=O)c3sc4ccccc4c3Cl)cc2)CC1,0,-4,37,2,2,4,x,x
O=C(CCS(=O)(=O)c1ccc(Cl)cc1)Nc1ccccc1Br,0,5,-5,1,24,x,x,x
C/C=C/C(=O)Nc1cccc(C2=NOC3(C2)C[C@@H](C(N)=O)N(C(=O)C(c2ccccc2)c2ccccc2)C3)c1 (some centres not stated),0,x,-3,0,-7,6,x,x
O=C(Nc1cnn(Cc2c(Cl)cccc2Cl)c1)C(c1ccccc1)c1ccccc1,5,-27,43*,0,10,18,93,i
Cc1ccc(C)c(S(=O)(=O)N2CCN(C(=O)C3CCN(C(=O)c4ccc(F)cc4)CC3)CC2)c1,0,x,60*,-1,-3,-9,111,i
Cc1ccc(NC(=O)c2cc(N3C(=O)C=CC3=O)ccc2Cl)cc1C,6,0,79*,0,14,8,101,i
CCN(CCO)c1ncnc2c1sc1nc(CC(C)C)c3c(c12)CC(C)(C)OC3,0,x,23,14,11,x,25*,i
Cc1nc([N+](=O)[O-])c(Br)n1CC(=O)c1ccc2ccccc2c1,0,-8,43*,21,-4,7,78,i
Cc1onc(-c2ccccc2)c1C(=O)NC(=S)NNC(=O)c1cccnc1,0,0,2,0,2,x,x,x
O=C(Nc1ccc(-c2nc3ncccc3o2)cc1)c1ccc([N+](=O)[O-])o1,0,-6,53*,15,-3,x,28*,i
O=C(Nc1cccc(-c2nc3cccnc3s2)c1)C1c2ccccc2Oc2ccccc21,x,0,74*,-1,-2,97,44*,i
COc1ccc(-c2nc(NC(=O)c3cc(C(C)(C)C)nn3C)sc2C)cc1,1,x,29,9,0,x,80,i
CC(NCc1ccc(OCc2ccc(Cl)cc2)cc1)C(O)c1ccccc1 (configuration not stated),0,-5,79*,32,-6,30,87,i
CC12CCC(=O)N1C(C(=O)OCC(=O)Nc1cc(S(=O)(=O)N3CCCCC3)ccc1Cl)CS2 (configuration not stated),0,0,2,1,-2,-16,x,x
CC(C)c1ccc2c(c1)CC[C@H]1[C@](C)(CN)CCC[C@]21C,x,x,50*!,x,7,122,79,i
